These results are taken from ChEMBL document CHEMBL1782009, “Synthesis and characterization of new types of halogenated and alkylated imidazolidineiminothiones and a comparative study of their antitumor, antibacterial, and antifungal activities” (Eur J Med Chem, 2011).

In brackets after ≈: the same amount, converted by molar mass.

What all share (assay type): functional
The subject of test [1] is Bacillus subtilis. Description: Antibacterial activity against Bacillus subtilis NCTC 1040 at 5 mg/ml after 24 hrs by agar disc diffusion method. The following applies: NCTC 1040, 24 h, read-out: DIZ. In short, it runs like this:
(§1)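 Agar well-diffusion using 1 cm wells, each loaded with 100 of compound solution (5 mg/mL in DMF). Bacteria were maintained on nutrient agar and plated as a standard suspension. Plates were incubated 24 h at 35 °C, and inhibition zone diameters were measured.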

Test [2] concerns Candida albicans. Description: Antifungal activity against Candida albicans IMRU 3669 at 5 mg/ml by agar disc diffusion method. The following applies: read-out: DIZ. In general terms: Agar diffusion results depend on both activity and mobility in agar.
In test [3] the test system is Escherichia coli. Description: Antibacterial activity against Escherichia coli NCTC 10416 at 5 mg/ml after 24 hrs by agar disc diffusion method. The following applies: NCTC 10416, 24 h, read-out: DIZ. In short, it runs like this: as §1
Test [4] deals with Aspergillus flavus. Description: Antifungal activity against Aspergillus flavus at 5 mg/ml by agar disc diffusion method. Conditions: read-out: DIZ.
Test [5] concerns Escherichia coli. Description: Antibacterial activity against Escherichia coli NCTC 10416 by macrotube dilution method. In outline:
(§2)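 Macrotube twofold dilution following CLSI guidelines, with 15 tubes per organism. Tube 1 held 2 mg compound in 2.0 mL DMF and tubes 2–14 held 1.0 mL broth; 1.0 mL was carried serially, and tube 15 was the control. Colonies were suspended in 5.0 mL broth, then 0.2 mL was diluted into 40 mL, and 1.0 mL was added per tube. Bacteria were grown in nutrient broth at 37 °C overnight; fungi in Czapek's Dox at 30 °C for 72 h.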

Test [6] deals with Staphylococcus aureus. Description: Antibacterial activity against Staphylococcus aureus NCTC 7447 at 5 mg/ml after 24 hrs by agar disc diffusion method. Conditions: NCTC 7447, 24 h, read-out: DIZ. In outline:
as §1

Test [7] has as its system Micrococcus luteus. Description: Antibacterial activity against Sarcina lutea ATCC 934 at 5 mg/ml after 24 hrs by agar disc diffusion method. Conditions: ATCC 934, 24 h, read-out: DIZ. In outline: as §1
The subject of test [8] is Escherichia coli. Description: Bactericidal activity against Escherichia coli NCTC 10416 by broth microtiter MIC test.
Test [9] has as its system Candida albicans. Description: Antifungal activity against Candida albicans IMRU 3669 after 72 hrs by macrotube dilution method. Conditions: IMRU 3669, 72 h. In outline:
as §2

The subject of test [10] is Aspergillus flavus. Description: Antifungal activity against Aspergillus flavus after 72 hrs by macrotube dilution method. In outline:
as §2

Test [11] has as its system Aspergillus flavus. Description: Fungicidal activity against Aspergillus flavus by broth microtiter MIC test.
The subject of test [12] is Micrococcus luteus. Description: Bactericidal activity against Sarcina lutea ATCC 934 by broth microtiter MIC test.
In test [13] the test system is Micrococcus luteus. Description: Antibacterial activity against Sarcina lutea ATCC 934 by macrotube dilution method. In short, it runs like this: as §2
Test [14] deals with Bacillus subtilis. Description: Bactericidal activity against Bacillus subtilis NCTC 1040 by broth microtiter MIC test.
For test [15], the system named is Staphylococcus aureus. Description: Antibacterial activity against Staphylococcus aureus NCTC 7447 by macrotube dilution method. In outline: as §2
The test system of test [16] is Staphylococcus aureus. Description: Bactericidal activity against Staphylococcus aureus NCTC 7447 by broth microtiter MIC test.
Test [17] deals with Bacillus subtilis. Description: Antibacterial activity against Bacillus subtilis NCTC 1040 by macrotube dilution method. In short, it runs like this:
as §2

A short description of test [18]: Antitumor activity against mouse EAC cells assessed as inhibition of cell viability at 100 ug/ml by Trypan blue assay. The following applies: Ehrlich. In short, it runs like this: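 EAC cells were taken by needle aspiration of ascitic fluid from preinoculated mice and diluted 1:10 in saline. Then 0.1 mL of cell suspension, 0.8 mL RPMI 1640 and 0.1 mL compound were incubated 2 h at 37 °C. Dead cells were counted by trypan blue exclusion, and % non-viable = non-viable/total cells × 100.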

Test [19] deals with Candida albicans. Description: Fungicidal activity against Candida albicans IMRU 3669 by broth microtiter MIC test.

For orientation: MIC means the lowest concentration that inhibits growth of the organism. Read a high MIC as weaker potency. The term MBC denotes the lowest tested concentration that kills the bacteria rather than only halting them. One may read the MFC as the lowest tested concentration that kills the fungus rather than only halting it. For orientation: inhibition means the share of the control response that was lost under treatment. In the case of `N=C1C(=S)N(c2ccccc2)C(=O)N1Cc1ccccc1`, the zone of inhibition at 5000 µg/mL in [1] amounted to 21.5 mm; in test [2] it was 24 mm; in test [3] it was 23.5 mm; in [4], 17 mm; in test [6] it was 22 mm; in test [7], 20 mm. Besides, the MIC in test [5] was 16.1 µg/mL (≈ 54.5 µM); in test [9], 64.5 µg/mL (≈ 218 µM); in test [10], 250 µg/mL (≈ 846 µM); in test [13] it was 32.3 µg/mL (≈ 109 µM); in test [15], 64.5 µg/mL (≈ 218 µM); in [17] it was 64.5 µg/mL (≈ 218 µM). Also, the MBC in test [8] came out at 16.1 µg/mL (≈ 54.5 µM); in [12], 32.3 µg/mL (≈ 109 µM); in test [14], 64.5 µg/mL (≈ 218 µM); in test [16], 64.5 µg/mL (≈ 218 µM). Also, the MFC in test [11] was determined as 250 µg/mL (≈ 846 µM); in [19], 64.5 µg/mL (≈ 218 µM). Besides, the inhibition at 100 µg/mL in [18] was 60%.
